Entries after “also recorded” stand apart in the source; their conditions may differ. Like-named read-outs stand apart in the source and are kept apart here.
Assays:
[1] = target: PCSK9 in human plasma (Homo sapiens, UniProt Q8NBP7); assay: In vitro titration of PCSK9 in human plasma; assay type: binding
Method in brief: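 Pooled EDTA-anticoagulated plasma (human, n=20 donors; or cynomolgus monkey) spiked with test compound at 0, 0.3, 1, 3, 5, 10, 50, 100, 500 and 1000 nM, from 0.1 mM DMSO stocks. Incubated 30 min at 25°C. Target engagement measured on 50 μL aliquots by affinity capture, enzymatic digestion and LC-MS/MS.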

[2] = Solubility; assay type: physicochemical
[3] = Standard genotoxicity/mutagenicity assessments
[4] = system: rats; assay: Safety pharmacology and 1-month repeat-dose toxicity studies, rats; assay type: in vivo; conditions: safety pharmacology and 1-month repeat-dose toxicity
[5] = system: monkeys; assay: Safety pharmacology and 1-month repeat-dose toxicity studies, monkeys; assay type: in vivo; conditions: safety pharmacology and 1-month repeat-dose toxicity
[6] = Oral bioavailability in cynomolgus monkeys with permeation enhancer; assay type: in vivo; conditions: formulated with an established PE
[7] = Study-001 single oral dose plasma pharmacokinetics; assay type: in vivo, human; conditions: 200 mg single dose
[8] = Study-001 safety and tolerability; assay type: in vivo, human
Method in brief: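 Single-center, randomized, double-blind, placebo-controlled, single-ascending oral dose study in healthy males aged 18–50. The test compound was given alone, with Labrasol or with sodium caprate. Dosing was fasted except one group after a high-fat breakfast. Escalations were ≥4 days apart, with ≥7-day washout per participant and safety review through ≥24 h. Monitoring covered AEs, physical exam, laboratory safety, 12-lead ECG and vital signs.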

[9] = Study-003 multiple oral dose plasma pharmacokinetics; assay type: in vivo, human; conditions: for Accumulation ratio (Day 14/Day 1) AUC0-24 / Accumulation ratio (Day 14/Day 1) C24 / Accumulation ratio (Day 14/Day 1) Cmax: (90% CI); for level at time molar at 24 h: both, plasma, po; for level at time molar at 24 h / AUC(0-t) / Cmax / Tmax / half-life: human; for AUC(0-t) / Cmax / Tmax / half-life: in vivo
[10] = Study-003 safety and tolerability; assay type: in vivo, human
[11] = Passive permeability in MDCKII cells; conditions: MDCK, pH 7.4
[12] = 10 mg once daily 30 min post-meal + 360 mg sodium caprate, n=6
[13] = 10 mg once daily fasted + 360 mg sodium caprate, n=8
[14] = 20 mg once daily fasted + 360 mg sodium caprate, n=9

Chain of PCSK9 in human plasma (Q8NBP7 153-692): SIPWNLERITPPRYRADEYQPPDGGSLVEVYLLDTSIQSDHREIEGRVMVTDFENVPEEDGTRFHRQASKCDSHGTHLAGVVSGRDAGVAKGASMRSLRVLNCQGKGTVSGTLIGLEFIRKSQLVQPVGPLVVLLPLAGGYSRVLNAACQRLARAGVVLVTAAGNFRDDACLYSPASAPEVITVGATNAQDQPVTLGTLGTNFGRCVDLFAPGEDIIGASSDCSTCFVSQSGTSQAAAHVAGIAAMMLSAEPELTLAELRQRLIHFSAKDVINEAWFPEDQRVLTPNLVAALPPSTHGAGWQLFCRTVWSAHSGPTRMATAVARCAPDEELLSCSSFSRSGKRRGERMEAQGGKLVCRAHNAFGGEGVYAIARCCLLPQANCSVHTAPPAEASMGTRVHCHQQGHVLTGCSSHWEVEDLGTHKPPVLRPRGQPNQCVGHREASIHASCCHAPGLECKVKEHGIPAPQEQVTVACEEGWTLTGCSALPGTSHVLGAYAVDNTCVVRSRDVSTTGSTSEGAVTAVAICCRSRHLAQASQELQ

COc1ccc(C[C@@H]2NC(=O)[C@H]([C@@H](C)O)NC(=O)[C@@H]3[C@@H]4CCN3C(=O)[C@@H]3Cc5cn(c6ccc(F)cc56)CCCCCCN(Cc5ccc(cc5)CCNC(=O)[C@]5(C)CCCN5C2=O)C(=O)CCC(=O)N[C@@H](C)C(=O)N[C@H](CNC(=O)CCCCC[N+](C)(C)C)C(=O)N[C@@H](Cc2cccc(c2)CNC(=O)CO4)C(=O)N3)cc1 [MK-0616]
IC50 [1]: 2.5 nM
solubility [2]: 7800 µg/mL
solubility ([2]; pH 7): > 7000 µg/mL
Genotoxicity / mutagenicity [3]: not genotoxic or mutagenic
Tolerability [4]: well tolerated
Tolerability [5]: well tolerated
Oral bioavailability [6]: demonstrated oral bioavailability
Fold lower Cmax in the absence of 1,800 mg Labrasol vs same dose in the PE [7]: > 5 fold
Deaths or serious AEs ([8]; Study-001): No deaths or serious AEs
Participants with ≥1 AE ([8]; Study-001, n=28 of n=51 administered MK-0616): 54.9%
Tolerability ([8]; Study-001, single-dose oral administration): generally well tolerated
Accumulation ratio (Day 14/Day 1) AUC0-24 [9, 12]: 1.90 (1.42, 2.55) h•nmol/L
Accumulation ratio (Day 14/Day 1) C24 [9, 12]: 2.01 (1.51, 2.67) nmol/L
Accumulation ratio (Day 14/Day 1) Cmax [9, 12]: 1.60 (1.17, 2.21) nmol/L
Accumulation ratio (Day 14/Day 1) AUC0-24 [9, 13]: 1.46 (1.13, 1.88) h•nmol/L
Accumulation ratio (Day 14/Day 1) C24 [9, 13]: 1.32 (1.03, 1.70) nmol/L
Accumulation ratio (Day 14/Day 1) Cmax [9, 13]: 1.51 (1.15, 1.99) nmol/L
Delay of Day 14 Tmax by low-fat breakfast 30 minutes prior to dose ([9]; 10 mg vs same dose fasting): approximately 6 hours
Accumulation ratio (Day 14/Day 1) AUC0-24 [9, 14]: 1.97 (1.54, 2.54) h•nmol/L
Accumulation ratio (Day 14/Day 1) C24 [9, 14]: 1.81 (1.42, 2.31) nmol/L
Accumulation ratio (Day 14/Day 1) Cmax [9, 14]: 2.04 (1.56, 2.68) nmol/L
Plasma accumulation ([9]; all doses evaluated in Study-003): approximately 2 fold
level at time molar at 24 h ([9]; 20 mg once daily, C24, Day 14, 20 mg once daily fasted + 360 mg sodium caprate, n=9, footnote: median (min, max)): 11.1 nM
level at time molar at 24 h ([9]; 20 mg, C24, Day 1, 20 mg once daily fasted + 360 mg sodium caprate, n=9, geometric mean (95% CI)): 6.13 nM
AUC(0-t) ([9]; AUC0-24, Day 1, 20 mg once daily fasted + 360 mg sodium caprate, statin-treated, n=9, geometric mean (95% CI)): 0.142 µM·h
AUC(0-t) ([9]; AUC0-24, Day 14, 20 mg once daily fasted + 360 mg sodium caprate, n=9, geometric mean (95% CI)): 0.28 µM·h
Cmax ([9]; Day 1, 20 mg once daily fasted + 360 mg sodium caprate, n=9, geometric mean (95% CI)): 7.87 nM
Cmax ([9]; Day 14, 20 mg once daily fasted + 360 mg sodium caprate, n=9, geometric mean (95% CI)): 16.1 nM
Tmax ([9]; Day 14, all fasted doses): < 2 h
Tmax ([9]; Day 14, 20 mg once daily fasted + 360 mg sodium caprate, n=9, median (min, max)): 1.8 h
half-life ([9]; t1/2, Day 14, 20 mg once daily fasted + 360 mg sodium caprate, n=9, geometric mean (% geometric CV)): 244 h
half-life ([9]; t1/2, range, Day 14, across dose regimens): 178 to 244 h
Time to steady state ([9]; once daily dosing, all dosing regimens): by the end of the first week; also recorded: after 1 week
Deaths or serious AEs ([10]; Study-003): No deaths or serious AEs
Tolerability ([10]; Study-003, 14 days of daily oral dosing): generally well tolerated
Drug-related AE: dizziness ([10]; Study-003, n=1): 3.2%
Drug-related AE: dry mouth ([10]; Study-003, n=1): 3.2%
Drug-related AE: dyspepsia ([10]; Study-003, n=1): 3.2%
Drug-related AE: flushing ([10]; Study-003, n=1): 3.2%
Drug-related AE: hunger ([10]; Study-003, n=1): 3.2%
Drug-related AE: insomnia ([10]; Study-003, n=1): 3.2%
Drug-related AE: gastroesophageal reflux disease ([10]; Study-003, n=2): 6.5%
Participants with 1 or more drug-related AEs ([10]; Study-003, n=7 of 31): 22.6%
Participants with 1 or more AEs ([10]; Study-003, n=21 of n=31 administered MK-0616): 67.7%
Papp [11]: 0.71 ×10⁻⁶ cm/s

Reference: PMC10325562 (Circulation, 2023)
